# Compounds with a hit are over-represented: about 4.4% of the library has one in this group of screens.
# HIF activator – HIF pathway transcriptional activation; U2OS HRE-luciferase reporter, luminescence; normalized: DMSO 0%, desferrioxamine 100%; activation, % at 7.5 µM (by protocol); 300,000 tested, 0.32% active;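 active = mean activation of at least 10% of the iron chelator positive control signal, with at least half of replicates also reaching 10%; inconclusive = mean and replicate majority disagree about reaching 10%; inactive = mean and most replicates under 10%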
# Calb FLC – affects C. albicans growth with fluconazole; growth inhibition, % (test concentration not listed); 300,000 tested, 0.57% active; AID 1979; C. albicans CaCi-2 (fluconazole-resistant clinical isolate) + fluconazole, Alamar Blue growth, 48 h;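 active = growth inhibition above about 58% in most replicates, limit read from the data, passing the limit was not always enough; inconclusive = exactly half the replicates above a set limit; inactive = most replicates below a set limit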;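 also: all wells also contain fluconazole at 8 µg/ml as a sub-toxic cotreatment; 0% = median of DMSO wells and 100% = median of geldanamycin control wells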
# HSF1 inh – HSF1 inhibition. activity change, negative = inhibition, % at 7.5 µM (by protocol). NIH3T3-HGL HSE-luciferase, MG132-induced, luminescence 8 h; stronger effect = lower value. 300,000 tested, 0.77% active. AID 2098;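 active = more than half of replicate wells show activity change below -50%, luminescence cut by over half; inconclusive = some wells, but at most half, below -50%; inactive = no replicate well below -50%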;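 also: luciferase reports HSF-1 transcriptional activity via heat shock element; 0% = median of DMSO wells and -100% = zero luminescence signal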
# HSF1 activator – increases HSF-1 driven luciferase reporter signal; NIH3T3-HGL HSF-1 luciferase reporter, MG132, 8 h; 100% = twice DMSO control signal; activation, % at 9 µM; 300,000 tested, 1.7% active;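 active = mean replicate activation of at least 50% with a set share of replicates each reaching 50%; inconclusive = only one of those two conditions met; inactive = mean below 50% and too few replicates reaching it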;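 also: 0% = median of the neutral control wells and 100% = twice that signal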
# T cruzi repl – T. cruzi replication inhibition | T. cruzi beta-gal in NIH3T3, luminescence, 90 h | inhibition, % (no concentration beside the values) | 300,000 tested, 1.4% active;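 active = mean inhibition across valid replicates above about 55%, limit read from the data; inconclusive = mean below that limit but half or more replicates reach it; inactive = mean below it, under half of replicates reach it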;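 also: signal also drops with host cell toxicity which is not excluded here; 0% = plate median of DMSO wells and 100% = zero luminescence signal; higher percent means less beta-gal luminescence so fewer parasites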
#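 System – NIH/3T3 host cells with β-galactosidase reporter T. cruzi · Doses – single 50 nL compound addition per well in DMSO · Reagent – 5000 T. cruzi trypomastigotes/well · Medium – Low-serum DMEM with 2% FBS · Timing – ≥90 h infection period, 3 h prior cell attachment · Evaluation – parasite load inhibition, % · Technique – GalScreen luminescence, 60 min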
# Numbers without * were called inactive; ? = inconclusive; . = no result given.
SMILES,HIF activator,Calb FLC,HSF1 inh,HSF1 activator,T cruzi repl
O=C1c2ccccc2C(Nc2ccc(F)c(Cl)c2)N1c1ccccn1 (stereo not drawn),0,-6,9,0,40
O=C(Nc1ccc2nc(-c3cccnc3)[nH]c2c1)c1ccccc1F,1,10,-63*,-72,9
CC1(c2ccccc2Cl)NC(=O)N(CC(=O)N2CCN(S(=O)(=O)c3ccccc3)CC2)C1=O (stereo not drawn),0,-5,-7,4,4
Cc1ccc(NC(=O)CSc2ccc(-c3cccnc3)nn2)cc1,0,1,-2,9,-8
OCC[C@H]1C[C@@H](O)[C@H](O)[C@]2(CCCO2)O1,-1,-12,-1,5,-12
O=Cc1ccc(N2CCCC2)c([N+](=O)[O-])c1,0,-13,3,19,-5
COc1ccc(CC(=O)N2CCC3(CC2)NCCc2[nH]cnc23)cc1,-1,0,-5,-2,4
Cc1ccc(NNC(=O)c2cc(C(C)(C)C)nn2Cc2ccccc2)cc1,0,1,6,4,26
CCCCCCCCC(=O)N/N=C/c1ccccn1,0,-21,-2,6,-54
CCN1CCN(CCCOc2ccc(-c3ccccc3)cc2)CC1,60*,-20,-4,0,72*
CCOc1ccccc1CN1CCN(Cc2c[nH]c3ccccc23)CC1CCO (stereo not drawn),0,7,-6,-22,-5
COc1ccc(CCNc2oc(Cc3cccc4ccccc34)nc2C#N)cc1OC,0,10,22,29,22
Cc1cccc(C)c1NC(=O)c1cccnc1,0,-20,-67*,-76,-4
Cc1onc(-c2c(Cl)cccc2Cl)c1C(=O)N/N=C(\N)COc1ccc(Cl)cc1,4,93*,0,9,41
CCN(CC)S(=O)(=O)c1cc(C(=O)Nc2cc(C)on2)ccc1Cl,2,7,-61*,-70,2
Oc1c(C(c2ccc(Cl)cc2)N2CCCC2)cc(Cl)c2cccnc12 (stereo not drawn),3,99*,-36,-35,70*
Cc1ccc(-c2nc(CN3CCCCC3c3cccc(F)c3)c(C)o2)o1 (stereo not drawn),-1,4,9,29,9
Cc1nc2c(-c3ccccc3)c[nH]n2c(=O)c1Cc1ccccc1,2,-4,-24,-23,62*
Cc1ccc(Oc2nnc(-c3cccs3)c3ccccc23)cc1C,0,19,5,3,12
Cc1cccc(C)c1OCC(=O)NNC(=S)NC(=O)C1CC1,0,76*,2,-2,19
O=C(CNc1ccc2ccccc2c1)NNC1=NCCC1,0,22,-4,1,1
COc1cccc(N/C(SCc2cccc([N+](=O)[O-])c2)=C(/C#N)C(N)=O)c1,1,-6,24,20,67*
CC(C)N1CCN(Cc2ccc(-c3ccccc3Cl)o2)CC1CCO (stereo not drawn),0,.,-9,23,64*
CN1c2ccc([N+](=O)[O-])cc2N(C)C1(C)c1ccccc1 (stereo not drawn),-12,1,15,33,57*
CN(c1cccc(NC(=O)c2ccc(Cl)c(S(=O)(=O)N3CCOCC3)c2)c1)S(C)(=O)=O,0,21,-1,1,10
SMILES,HIF activator,Calb FLC,HSF1 inh,HSF1 activator,T cruzi repl
O=C(/C=C/c1ccc2c(c1)OCO2)c1ccccn1,4,2,35,60*,-14
CCCCOP(=O)(c1ccc(N(C)C)cc1)C(O)c1ccccc1F (stereo not drawn),0,95*,7,37,1
Cc1csc(=Nc2ccccc2)n1CCCN1CCCC1=O,1,-3,-1,2,8
COc1ccc(S(=O)(=O)Nc2ccc(N3CCOCC3)nc2)cc1,-1,-5,-3,-1,4
Cc1c(C(O)CN2CCN(Cc3ccc4c(c3)OCO4)CC2)c2ccccc2n1C (stereo not drawn),0,-13,-2,-3,67*
N=c1c(C(=O)NCc2ccc(F)cc2)cc2c(=O)n3ccccc3nc2n1Cc1cccnc1,-1,-7,0,-4,70*
COc1cc2c(cc1OC)C(c1cccs1)N(C(=O)c1ccncc1)CC2 (stereo not drawn),1,-8,-1,-18,-17
Cc1ccc(OCCn2cnc3cc([N+](=O)[O-])ccc3c2=O)cc1,0,-4,3,20,72*
Cc1ccc(O)c(-c2cc(C(=O)Nc3ccc(S(=O)(=O)Nc4nccc(C)n4)cc3)[nH]n2)c1,-1,-1,-16,-41,-15
COc1cccc(C=O)c1OCCCOc1cccc2cccnc12,-2,-2,43,53*,-4
O=[N+]([O-])c1ccc(S(=O)(=O)N2CCSC2c2ccco2)cc1 (stereo not drawn),0,15,19,51*,36
CCOC(=O)C1CCN(C(=O)c2ccc(N(C)S(=O)(=O)c3ccc(OC)cc3)cc2)CC1,0,-5,.,.,15
Cc1cccc(NC(c2ccc(O)cc2)c2ccc3ccc(C)nc3c2O)n1 (stereo not drawn),0,63,2,14,-5
CCOc1ccccc1NC(=O)c1nc(S(=O)(=O)Cc2cccc(C)c2)ncc1Cl,-2,5,?,-39,28
OC1c2cc(Br)ccc2N=C2CCCN21 (stereo not drawn),1,19,17,24,55*
O=C(N/N=C/c1c(O)ccc2ccccc12)c1[nH]ncc1Br,115*,46,15,32,25
Cc1ccc(NC(=O)c2cc(NC(=O)/C=C\C(=O)O)ccc2N2CCCCC2)cc1,0,19,-3,-4,-1
COc1ccc(/C=N/NC(=O)c2ccoc2C)cc1O,261*,-10,23,18,10
CCCc1ccc(-c2cc(C(=O)N/N=C/c3ccc([N+](=O)[O-])o3)c3ccccc3n2)cc1,0,2,-10,-31,61*
CCC(=O)N1COC[C@@H]1Cc1ccccc1,0,-16,-6,2,10
CC(C)c1ccccc1-n1c(-c2cccnc2)n[nH]c1=S,0,-13,-65*,-71,-12
Cc1ccc(OCc2ccc(C(=O)Nc3nccs3)o2)cc1,1,-11,36,60*,-1
O=C1CSC(=S)N1/N=C/c1cccc(C(F)(F)F)c1,0,1,52,68*,-1
NC(=O)CC(NC(=O)Cc1ccc(Br)cc1)c1ccc(N2CCN(c3ccccc3)CC2)c([N+](=O)[O-])c1 (stereo not drawn),-1,-6,16,26,-20
NC(=O)c1cc2ccccc2o/c1=N/NC(=O)c1cccs1,2,9,5,17,-4
